This is a sample that favours compounds with a hit; in the whole collection about 2.2% have one here.
GRK2 aptamer HTS = blocks RNA aptamer binding to human GRK2; bead flow cytometry, FAM-aptamer displacement from GRK2; P25098; 330,000 compounds, 0.59% hits; inhibition of aptamer binding, % at 10 µM;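 active = inhibition of aptamer binding above 40%, roughly 3 SD of noise, on plates passing a quality check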;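 also: median bead fluorescence of bound FAM aptamer so fluorescent compounds give negative values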
STEP block = inhibitors of human striatal-enriched phosphatase STEP | recombinant STEP, OMFP fluorogenic substrate, fluorescence | inhibition, % at 20 µM | 360,000 compounds, 0.25% hits | AID 588621;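 active = inhibition at 20 µM, scaled per plate between control wells, above about 37%, limit read from the data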;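 also: 0% = DMSO with enzyme and substrate and 100% = substrate only without enzyme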
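Assay system: isolated STEP enzyme / Timing: 20 min at room temperature, dark / Doses: 20 µM, 1% DMSO / Technique: fluorescence intensity, excitation 480 nm, emission 540 nm / Reagent: fluorogenic phosphatase substrate OMFP at 25 µM final / Measure: percent inhibition scaled to no-enzyme and uninhibited-enzyme controls, plate-pattern corrected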
SUMO1 PPI mod = alters human SUMO1 binding to SIM partners; P63165; SUMO1 binding to a labelled peptide, TR-FRET, 1 h; inhibition, % at 20 µM; 360,000 compounds, 0.33% hits; AID 602429; in the data active = inhibition above about 37%
DNMT1 block = inhibitors of human DNMT1. DNMT1 molecular beacon, Hinp1I cleavage, fluorescence. inhibition (reported as % activation of signal), % at 10 µM. 360,000 compounds, 0.83% hits. AID 588458; in the data active = inhibition above about 50%
LMPTP block = LMPTP (human) inhibition. P24666. recombinant LMPTP-A, OMFP fluorogenic substrate, fluorescence intensity. AID 651560. 360,000 compounds, 0.22% hits. inhibition, % at 20 µM;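 active = compounds that cut the enzyme signal by at least half of the control window in the single-dose screen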;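 also: plate controls were DMSO wells with enzyme plus substrate for no effect and substrate without enzyme for full effect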
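Assay system: LMPTP-A, protein tyrosine phosphatase of low molecular weight / Medium: pH 6.0 Bis-Tris buffer with DTT and Triton X-100 / Schedule: 50 min enzyme reaction at room temperature, protected from light / Measured by: endpoint fluorescence intensity from OMFP dephosphorylation / Read-out basis: % inhibition relative to no-enzyme and uninhibited control wells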
Scp-1 inhibitor = Scp-1 (human) phosphatase inhibition | 340,000 compounds, 0.88% hits | AID 493091 | Recombinant Scp1, phosphopeptide, malachite green phosphate absorbance | Q9GZU7 | inhibition, % at 20 µM;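 active = inhibition above about 50% at 20 µM, limit read from the data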;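 also: plate controls were DMSO wells with enzyme for no effect and wells lacking enzyme for full effect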
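Material: truncated SCP-1 phosphatase (76-261aa) / Buffer or medium: 50 mM Tris acetate pH 5.5, 0.005% Tween-20, 10 mM MgCl2 / Compound dosing: one concentration, 20 µM, with 1.0% DMSO / Incubation: 45 min room-temperature reaction, 5 min colour, 30 min stabiliser / Detection: colorimetric free-phosphate detection, absorbance 630 nm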
GRK2 inh confirm = confirmation of human GRK2 inhibitors displacing RNA aptamer; shares compounds with GRK2 aptamer HTS; bead-bound GRK2, FAM-aptamer displacement, flow cytometry; aptamer displacement, % at 10 µM; 2,000 compounds, 4% hits;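 active = aptamer displacement above 40%, near three times the noise of non-fluorescent compounds, on plates passing quality checks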;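 also: negative values mostly reflect intrinsic compound fluorescence rather than true enhancement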
FAM quench CP1 = aptamer fluorescence quenching in GRK2 counter-screen | shares compounds with GRK2 aptamer HTS | Carboxyfluorescein RNA aptamer on beads, flow cytometry quenching; active compounds read low | fluorescence response (% of DMSO), % at 10 µM | 2,000 tested, under 10 active | AID 504580;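 active = compounds that quench the bead-bound fluorescent RNA probe, cutting fluorescence to under half of the solvent control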;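 also: counterscreen run without GRK2 so only probe quenching by compound is measured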
GRK2 confirm 2 = confirmation of human GRK2 inhibitors binding RNA aptamer site; bead-bound GRK2, FAM-aptamer displacement, flow cytometry; shares compounds with GRK2 aptamer HTS; inhibition of aptamer binding, % at 10 µM; 360 tested, under 10 active; AID 504782;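 active = inhibition of aptamer binding above 40%, about triple the noise seen with nonglowing compounds, on plates passing quality control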;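 also: negative values mostly come from compounds that fluoresce themselves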
FAM quench CP2 = aptamer fluorescence quenching in GRK2 counter-screen | fluorescence response vs DMSO, % at 10 µM | 360 tested, under 10 active | carboxyfluorescein RNA aptamer beads, flow cytometry quenching; active compounds read low | shares compounds with GRK2 aptamer HTS;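 active = response vs DMSO under 50%, meaning signal dropped by over half, treated as fluorescence quencher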;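 also: labelled aptamer on streptavidin beads without GRK2 as a quench counter-screen; 100% = bead fluorescence of DMSO wells and lower means quenching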
* hit, by the source's call.

For CC1CN(S(=O)(=O)c2cccc(C(=O)Nc3ccc(S(=O)(=O)NC4=NCCCCC4)cc3)c2)CC(C)O1 (stereo unspecified) the results were GRK2 aptamer HTS 0.0, STEP block -1.8, SUMO1 PPI mod -5.4, DNMT1 block -3.2, LMPTP block -0.5, Scp-1 inhibitor -3.9, GRK2 inh confirm -3.4 and FAM quench CP1 98.2.
For O=C(Nc1ccccc1C(=O)O)/C(=C/c1ccc([N+](=O)[O-])cc1)NC(=O)c1ccc(Br)o1 the results were GRK2 aptamer HTS 80.0*, STEP block 3.3, SUMO1 PPI mod -2.2, DNMT1 block 2.3, LMPTP block -1.0, Scp-1 inhibitor -6.2, GRK2 inh confirm 0.0 and FAM quench CP1 102.1.
CCS(=O)(=O)c1ccc(C=NNc2nc3ccccc3o2)cc1 was read as STEP block 0.3, SUMO1 PPI mod -27.2, DNMT1 block 1.1, LMPTP block -1.6 and Scp-1 inhibitor -7.6.
For Oc1csc(Cc2nc(-c3ccc(-c4ccccc4)cc3)cs2)n1 the results were GRK2 aptamer HTS 0.0, STEP block 3.1, SUMO1 PPI mod 0.0, DNMT1 block 10.2, LMPTP block 0.8 and Scp-1 inhibitor 0.6.
`COc1cccc(-c2cnc(C(O)c3ccc(CN4CCCC4)cc3)[nH]2)c1` (stereo unspecified) gave STEP block -0.8, SUMO1 PPI mod 1.5, DNMT1 block 3.2 and LMPTP block 1.8.
For CCc1ccc(C2CC3C(CN2S(=O)(=O)c2ccc(C)cc2)C(=O)CC(c2ccc(CC)cc2)N3S(=O)(=O)c2ccc(C)cc2)cc1 (stereo unspecified) the results were SUMO1 PPI mod -3.5 and LMPTP block 1.3.
`CCCCN(C(=O)c1cc(S(=O)(=O)N2CCOCC2)ccc1N1CCOCC1)c1ccccc1` gave STEP block -0.8, SUMO1 PPI mod -1.9, DNMT1 block 0.0 and LMPTP block -0.1.
Screening COc1ccccc1OCCC(=O)Nc1cccc(S(=O)(=O)N2CCOCC2)c1 returned GRK2 aptamer HTS 97.0*, STEP block -3.0, SUMO1 PPI mod 3.1, DNMT1 block -2.2, LMPTP block -2.4, Scp-1 inhibitor -9.8, GRK2 inh confirm 0.0 and FAM quench CP1 101.4.
For Nc1cc(S(=O)(=O)Nc2ccccc2Cl)ccc1N1CCOCC1 the results were GRK2 aptamer HTS 1.0, STEP block 1.4, SUMO1 PPI mod 2.1, DNMT1 block -3.4, LMPTP block 0.2 and Scp-1 inhibitor -5.4.
`Cc1ccsc1C(=O)OCC(=O)c1cc(C)n(C)c1C` gave GRK2 aptamer HTS 46.0*, STEP block -0.2, SUMO1 PPI mod 2.4, DNMT1 block -4.5, LMPTP block 1.5, Scp-1 inhibitor -4.8, GRK2 confirm 2 12.0 and FAM quench CP2 inconclusive.
Screening COCCNCCCOc1ccc(C(C)(C)c2ccccc2)cc1 returned GRK2 aptamer HTS 100.0*, STEP block -1.4, SUMO1 PPI mod -1.5, DNMT1 block 4.1, LMPTP block -3.7, Scp-1 inhibitor -30.4, GRK2 confirm 2 -1.4 and FAM quench CP2 101.0.
`O=C(CCS(=O)(=O)c1ccccc1)Nc1nncs1` gave GRK2 aptamer HTS 54.0*, STEP block 1.0, SUMO1 PPI mod -1.7, DNMT1 block 16.4, LMPTP block -1.4, Scp-1 inhibitor 16.6, GRK2 inh confirm 5.8 and FAM quench CP1 101.2.
`CCCOc1ccc(CN(C(=O)c2cccc(OC)c2)C2CCS(=O)(=O)C2)cc1` (stereo unspecified) gave GRK2 aptamer HTS 99.0*, STEP block -2.9, SUMO1 PPI mod 0.8, DNMT1 block 0.2, LMPTP block -0.2, Scp-1 inhibitor -7.5, GRK2 inh confirm 1.5 and FAM quench CP1 96.8.
For COCCOC(=O)C1=C(C)N=C2SCCC(=O)N2C1c1cccs1 (stereo unspecified) the results were GRK2 aptamer HTS 81.0*, STEP block 1.4, SUMO1 PPI mod -6.4, DNMT1 block -0.7, LMPTP block 0.1, Scp-1 inhibitor -2.3, GRK2 inh confirm -1.1 and FAM quench CP1 95.7.
`CC(C(=O)OCC(=O)N1CCN(c2ccccc2)CC1)N1C(=O)c2ccccc2C1=O` (stereo unspecified) gave GRK2 aptamer HTS 3.0, STEP block 1.2, SUMO1 PPI mod -20.3, DNMT1 block 6.5, LMPTP block 0.7, Scp-1 inhibitor 1.1, GRK2 inh confirm -1.0 and FAM quench CP1 100.4.
For N#C/C(=C\c1cccs1)c1nc2ccccc2[nH]1 the results were GRK2 aptamer HTS 0.0, STEP block 0.9, SUMO1 PPI mod -10.3, DNMT1 block -2.3, LMPTP block 1.3 and Scp-1 inhibitor -2.7.
For COc1ccc(OCCN2CCN(C(=O)c3ccc(OC)cc3)CC2)cc1 the results were GRK2 aptamer HTS 0.0, STEP block -3.2, SUMO1 PPI mod -3.9, DNMT1 block 2.1, LMPTP block -0.7 and Scp-1 inhibitor -2.0.
Screening COc1cc(/C=N/NC(=O)c2c(C)nnn2-c2nonc2N)ccc1O returned GRK2 aptamer HTS 2.0, STEP block -2.3, SUMO1 PPI mod -11.7, DNMT1 block 1.2, LMPTP block -0.9 and Scp-1 inhibitor 2.1.
`Cc1ccc2[nH]c3ccccc3c(=O)c2c1` gave GRK2 aptamer HTS 11.0, STEP block 5.4, SUMO1 PPI mod -22.7, DNMT1 block 10.5, LMPTP block 0.5 and Scp-1 inhibitor -9.1.
O=C(NC1CC1)c1cccc(Nc2ccc(-c3ccc4c(c3)OCCO4)nn2)c1 was read as GRK2 aptamer HTS 3.0, STEP block 2.9, SUMO1 PPI mod 1.0, DNMT1 block 28.9, LMPTP block 1.2, Scp-1 inhibitor -8.7, GRK2 inh confirm 11.2 and FAM quench CP1 102.7.
CC1(C(=O)NS(=O)(=O)c2ccc(C#N)cc2)CCN1C(=O)C1CCCCC1 (stereo unspecified) was read as STEP block 0.0, SUMO1 PPI mod -1.0, DNMT1 block 1.3 and LMPTP block -1.0.
For CCN(CCCNC(=O)Cn1ncc2c(=O)oc3ccccc3c21)c1cccc(C)c1 the results were GRK2 aptamer HTS 74.0*, STEP block 4.5, SUMO1 PPI mod -5.7, DNMT1 block -2.6, LMPTP block 0.1, Scp-1 inhibitor -4.8, GRK2 inh confirm 1.3 and FAM quench CP1 96.3.
For Cc1nc2ccc(-c3nc4ccc(N)cc4[nH]3)cc2[nH]1 the results were GRK2 aptamer HTS 88.0*, STEP block 5.2, SUMO1 PPI mod 8.7, DNMT1 block -23.9, LMPTP block 4.7, Scp-1 inhibitor -5.0, GRK2 inh confirm -25.1 and FAM quench CP1 102.3.

Source: PubChem BioAssay
